Data on 15 molecules can be found in ChEMBL document CHEMBL1777695, “Design and synthesis of pironetin analogues with simplified structure and study of their interactions with microtubules” (Eur J Med Chem, 2011).

The IC50 is the concentration needed to halve the response being measured. Low readings indicate greater potency, high ones weaker potency.

Structures are written as SMILES. Active and inactive are the calls of the source. No cut-off for these calls is given here. A value given as a limit tells only on which side of the number the result lay.

Experiment [1] has as its system A2780. Put plainly: Cytotoxicity against compound-sensitive human A2780 cells after 24 hrs by MTT assay. The format is functional, cell-based. Particulars: A2780, 24 h. The method, boiled down:
(§1)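 MTT proliferation assay in ovarian carcinoma A2780 and P-glycoprotein-overexpressing A2780AD cells, grown in RPMI 1640 with 10% FCS, glutamine, antibiotics and 0.25 units/mL bovine insulin. IC50 (50% inhibition of proliferation) is the mean ± standard error of two independent experiments in duplicate. Relative resistance is IC50 in A2780AD divided by IC50 in A2780.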
On the technique in general: Formazan colour is commonly taken as a measure of viable cells.

Experiment [2] is described as follows: Cytotoxicity against compound-resistant human A2780AD cells after 24 hrs by MTT assay. The following applies: A2780 ADR. The format is functional, cell-based. The gist of the method: as §1
Experiment [3] has as its system A549. Put plainly: Cell cycle arrest in human A549 cells assessed as minimum concentration required to induce accumulation at G2/M phase after 20 hrs by propidium iodide staining-based flow cytometry. The format is functional. The gist of the method: (§2)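 A549 cells (RPMI 1640, 10% FCS, glutamine, antibiotics) exposed 20 h to ligand or vehicle. Cells fixed, RNase-treated and stained with propidium iodide. DNA content read by flow cytometry. The lowest concentration giving maximal G2/M arrest is reported.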

The test system of experiment [4] is A549. The experiment can be described thus: Induction of apoptosis in human A549 cells after 20 hrs. The format is functional, cell-based.
Experiment [5] relates to A2780. The experiment can be described thus: Resistance index, ratio of IC50 for human compound-resistant A2780AD cells to IC50 for human compound-sensitive A2780 cells.
Experiment [6] has as its system A549. Put plainly: Induction of abberant mitosis in human A549 cells assessed as metaphase mitotic cells with type III mitotic spindles at 200 uM after 4 hrs relative to control. Type of experiment: functional, cell-based. The method, boiled down:
(§3)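 A549 cells grown overnight on coverslips, then treated 4 h with ligand (50 nM or 200 µM) or DMSO vehicle. Cells permeabilized with Triton X-100 and fixed in 3.7% formaldehyde. Microtubules stained with DM1A anti-α-tubulin antibody and DNA with Hoechst 33342. Spindle and microtubule morphology examined by epifluorescence microscopy.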

Experiment [7] concerns A549. The experiment can be described thus: Induction of abberant mitosis in human A549 cells assessed as metaphase mitotic cells with DNA forming a ring surrounding mono-aster of microtubule at 200 uM after 4 hrs relative to control. The format is functional, cell-based. The gist of the method:
as §3

The test system of experiment [8] is A549. Put plainly: Induction of microtubule cytoskeleton depolymerization in human A549 cells at 200 uM after 4 hrs by immunofluorescence assay. Type of experiment: cell-based.
Experiment [9] can be described thus: Inhibition of tubulin assembly assessed as concentration of tubulin required to produce assembly at 100 uM after 30 mins. The method, boiled down:
(§4)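 Purified tubulin (20 µM) incubated 30 min at 37 °C in GAB (3.4 M glycerol, 10 mM sodium phosphate, 1 mM EGTA, 1 mM GTP, pH 6.5) with 25 µM pironetin or docetaxel, 100 µM analogue, or DMSO vehicle. Critical concentration for assembly determined. Mean of five measurements ± SE.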

A short description of experiment [10]: Displacement of pironetin from tubulin in cell-free system assessed as bound pironetin concentration at 200 uM after 15 mins by HPLC method. The gist of the method: (§5)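 Tubulin (25 µM in GAB: 3.4 M glycerol, 10 mM sodium phosphate, 1 mM EGTA, 1 mM GTP, pH 6.5) preincubated 15 min at 37 °C with 200 µM analogue or DMSO. 30 µM pironetin then added for a further 15 min. Docetaxel (10 µM) added as internal standard. Unreacted pironetin extracted three times with CH2Cl2 and quantified by reverse-phase HPLC, UV at 230 nm. Mean of three measurements ± SE.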

The nature of experiment [11]: Displacement of pironetin from tubulin in cell-free system assessed as unbound pironetin concentration at 200 uM after 15 mins by HPLC method. The method, boiled down:
as §5

Experiment [12] in a line: Inhibition of tubulin assembly assessed as concentration of tubulin required to produce assembly at 25 uM after 30 mins. The method, boiled down:
as §4

The test system of experiment [13] is A549. Put plainly: Cell cycle arrest in human A549 cells assessed accumulation at G2/M phase at 50 nM after 20 hrs by propidium iodide staining-based flow cytometry. The format is functional. The method, boiled down: as §2
For orientation: Flow cytometry measures light scatter and fluorescence of single cells or particles in a stream.

The subject of experiment [14] is A549. The experiment can be described thus: Induction of microtubule cytoskeleton depolymerization in human A549 cells at 50 nM after 4 hrs by immunofluorescence assay. Type of experiment: cell-based. The gist of the method:
as §3

Experiment [15] relates to A549. Put plainly: Induction of abberant mitosis in human A549 cells assessed as metaphase mitotic cells with type III mitotic spindles at 50 nM after 4 hrs relative to control. The format is functional, cell-based. The method, boiled down:
as §3

Experiment [16] relates to A549. Put plainly: Induction of abberant mitosis in human A549 cells assessed as metaphase mitotic cells with DNA forming a ring surrounding mono-aster of microtubule at 50 nM after 4 hrs relative to control. The format is functional, cell-based. The gist of the method:
as §3

A short description of experiment [17]: Binding affinity to tubulin after 15 min. The gist of the method: as §5

As for `CCCCC[C@H](C[C@@H](O)C[C@@H]1CC=CC(=O)O1)OC`, the IC50 is 54.5 µM in the experiment with A2780 [1] and 91.5 µM in experiment [2]. Besides, the Activity with A549 [3] worked out at 200 µM. Also, the result in the experiment with A549 [4] was inactive. Besides, the “Ratio IC50” value in the experiment with A2780 [5] was 1.67.
For the molecule `CCCCC[C@@H](C[C@@H](O)C[C@@H]1CC=CC(=O)O1)OC`, the figures for the IC50 (with A2780 [1]; in [2]) were 49.4 µM and 46.3 µM, respectively. Further, the Activity with A549 [3] came to 200 µM. Further, the outcome with A549 [4] was inactive. Moreover, the result in the experiment on A549 [6], in the experiment with A549 [7] and in the experiment on A549 [8] was Active. Besides, the “Ratio IC50” value with A2780 [5] was 0.93.
`CCCCC[C@H](C[C@@H](O)C[C@H]1CC=CC(=O)O1)OC`: the values for the IC50 (in the experiment with A2780 [1]; in experiment [2]) were 28.9 µM and 18.1 µM, respectively. Besides, the Activity was determined as 100 µM in the experiment on A549 [3] and 3.44 µM in experiment [9]. In the experiment with A549 [4], the outcome was inactive. Further, in the experiment with A2780 [5], the “Ratio IC50” value amounted to 0.62.
In the case of `CCCCC[C@H](CCC[C@H]1CC=CC(=O)O1)OC`, the IC50 with A2780 [1] was 17.1 µM; in experiment [2], 12.2 µM. Moreover, the Activity in the experiment on A549 [3] was determined as 50 µM; in [10] it was 10 µM; in experiment [9], 3.85 µM; in experiment [11], 15 µM. Besides, the outcome in the experiment on A549 [6], with A549 [7] and in the experiment with A549 [8] was Active. The “Ratio IC50” value in the experiment on A2780 [5] is reported as 0.7.
For `CC(=O)O[C@@]12CO[C@@H]1C[C@H](O)[C@@]1(C)C(=O)[C@H](O)C3=C(C)[C@@H](OC(=O)[C@H](O)[C@@H](NC(=O)OC(C)(C)C)c4ccccc4)C[C@@](O)([C@@H](OC(=O)c4ccccc4)[C@H]21)C3(C)C`, the Activity in experiment [12] turned out to be 0.4 µM.
Take `CCCCC[C@H](C[C@H](O)C[C@@H]1CC=CC(=O)O1)OC`: the concentration for half-maximal inhibition (IC50) in the experiment with A2780 [1] is 22.9 µM; in experiment [2] it was 30 µM. In addition, the results for the Activity (in the experiment on A549 [3]; in experiment [10]; in experiment [11]) were 100 µM, 4 µM and 10 µM, respectively. The outcome in the experiment with A549 [4] was inactive. Besides, in the experiment on A2780 [5], the “Ratio IC50” value worked out at 1.3.
Take `CC(=O)O[C@H]1C(=O)[C@@]2(C)[C@H]([C@H](OC(=O)c3ccccc3)[C@]3(O)C[C@H](OC(=O)[C@H](O)[C@@H](NC(=O)c4ccccc4)c4ccccc4)C(C)=C1C3(C)C)[C@]1(OC(C)=O)CO[C@@H]1C[C@@H]2O` [PACLITAXEL]: the half-maximal inhibitory concentration (IC50) with A2780 [1] was found to be 0.00082 µM; in [2], 0.949 µM. Moreover, the “Ratio IC50” value in the experiment on A2780 [5] is listed as 1157.
For the molecule `CCCCC[C@@H](C[C@H](O)C[C@@H]1CC=CC(=O)O1)OC`, the IC50 was determined as 35.4 µM in the experiment on A2780 [1] and 26.3 µM in experiment [2]. Further, the Activity is 100 µM in the experiment with A549 [3], 4 µM in experiment [10] and 10 µM in [11]. The result with A549 [4] was inactive. The “Ratio IC50” value with A2780 [5] is recorded as 0.74.
`CCCCC[C@H](C[C@H](O)C[C@H]1CC=CC(=O)O1)OC`: the results for the 50% inhibitory concentration (IC50) (in the experiment on A2780 [1]; in experiment [2]) were 44 µM and 57.5 µM, respectively. The Activity is 100 µM with A549 [3], 4 µM in experiment [10], 3.39 µM in experiment [9] and 10 µM in experiment [11]. Besides, in the experiment with A549 [4], the result was inactive. Also, the “Ratio IC50” value in the experiment with A2780 [5] is recorded as 1.3.
`CCCCC[C@@H](CCC[C@@H]1CC=CC(=O)O1)OC`: the IC50 with A2780 [1] was 14.9 µM; in experiment [2], 11.5 µM. For the same molecule, the Activity in the experiment on A549 [3] is 50 µM; in experiment [10] it was 10 µM; in experiment [9] it was 3.75 µM; in experiment [11], 15 µM. Further, in the experiment on A549 [4], the result was inactive. Further, the “Ratio IC50” value with A2780 [5] was determined as 0.77.
On to `CCCCC[C@@H](CCC[C@H]1CC=CC(=O)O1)OC`, for which the IC50 in the experiment on A2780 [1] turned out to be 20.6 µM; in experiment [2], 9 µM. The Activity with A549 [3] is 50 µM; in [9], 3.73 µM. The result in the experiment on A549 [4] was inactive. Further, the result in the experiment on A549 [6], in the experiment with A549 [7] and with A549 [8] was Active. Moreover, in the experiment on A2780 [5], the “Ratio IC50” value turned out to be 0.45.
For `CCCCC[C@@H](C[C@@H](O)C[C@H]1CC=CC(=O)O1)OC`, the IC50 in the experiment with A2780 [1] was 33.7 µM; in [2], 25.2 µM. For the same molecule, the Activity in the experiment on A549 [3] was found to be 200 µM. Also, in the experiment on A549 [4], the outcome was inactive. Moreover, the “Ratio IC50” value in the experiment on A2780 [5] is 0.74.
`CCCCC[C@H](CCC[C@@H]1CC=CC(=O)O1)OC`: the values for the IC50 (in the experiment on A2780 [1]; in experiment [2]) were 14.4 µM and 20.5 µM, respectively. Also, the Activity turned out to be 50 µM in the experiment with A549 [3], 10 µM in experiment [10], 3.79 µM in [9] and 15 µM in experiment [11]. Further, the outcome in the experiment with A549 [6], in the experiment on A549 [7] and in the experiment with A549 [8] was Active. Further, the “Ratio IC50” value in the experiment with A2780 [5] is listed as 1.42.
In the case of `CCCCC[C@@H](C[C@H](O)C[C@H]1CC=CC(=O)O1)OC`, the IC50 turned out to be 53.7 µM in the experiment on A2780 [1] and 48 µM in [2]. In the experiment with A549 [3], the Activity turned out to be 200 µM. For the same molecule, in the experiment with A549 [4], the outcome was inactive. For the same molecule, the “Ratio IC50” value with A2780 [5] is 0.89.
On to `C/C=C/C[C@H](C)[C@@H](OC)[C@@H](C)[C@H](O)C[C@H]1OC(=O)C=C[C@H]1CC` [PIRONETIN], for which the result with A549 [13], in the experiment on A549 [14], with A549 [15] and in the experiment on A549 [16] was Active. Further, the figures for the IC50 (with A2780 [1]; in experiment [2]) were 0.0029 µM and 0.003 µM, respectively. Further, the result in the experiment with A549 [4] was inactive. For the same molecule, the figures for the Activity in experiment [12] and in [17] were over 15 µM and 23.4 µM, respectively. For the same molecule, in the experiment with A2780 [5], the “Ratio IC50” value turned out to be 1.
